The structures appear in SMILES notation.

What all share (assay type): functional
Experiment [1] in a line: Inhibition of ADP-induced aggregation of human blood platelets in plasma. The following applies: Homo sapiens, Plasma.
Experiment [2] in a line: Compound was tested for inhibition of ADP-induced aggregation of blood platelets in human platelet rich plasma at >68 uM concentration. The essentials: (§1)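 Human platelet-rich plasma with aggregation triggered by ADP and followed by aggregometry. Each test acid was run at one stated upper concentration, and the read-out is percent inhibition of aggregation at that concentration. Each value is from a single experiment or is the mean of duplicate determinations.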

Experiment [3] in a line: Compound was tested for inhibition of ADP-induced aggregation of blood platelets in human platelet rich plasma at >76 uM concentration. In outline:
as §1

Experiment [4] is described as follows: Compound was tested for inhibition of ADP-induced aggregation of blood platelets in human platelet rich plasma at >82 uM concentration. The essentials: as §1
A short description of experiment [5]: Compound was tested for inhibition of ADP-induced aggregation of blood platelets in human platelet rich plasma at >84 uM concentration. In outline: as §1
Experiment [6] is described as follows: Compound was tested for inhibition of ADP-induced aggregation of blood platelets in human platelet rich plasma at >32 uM concentration. The essentials:
as §1

Experiment [7] in a line: Compound was tested for inhibition of ADP-induced aggregation of blood platelets in human platelet rich plasma at >60 uM concentration. In outline: as §1
The nature of experiment [8]: Compound was tested for inhibition of ADP-induced aggregation of blood platelets in human platelet rich plasma at >75 uM concentration. The essentials: as §1
Experiment [9] can be described thus: Compound was tested for inhibition of ADP-induced aggregation of blood platelets in human platelet rich plasma at 20 uM concentration. The essentials:
as §1

Experiment [10] in a line: Compound was tested for inhibition of ADP-induced aggregation of blood platelets in human platelet rich plasma at <80 uM concentration. In outline:
as §1

Experiment [11] can be described thus: Compound was tested for inhibition of ADP-induced aggregation of blood platelets in human platelet rich plasma at >65 uM concentration. The essentials: as §1
A short description of experiment [12]: Compound was tested for inhibition of ADP-induced aggregation of blood platelets in human platelet rich plasma at >78 uM concentration. The essentials: as §1

On to `O=C(O)COc1cccc(CCc2nc(-c3cccc(Cl)c3)c(-c3cccc(Cl)c3)o2)c1`, for which, in experiment [1], the IC50 (in general, the concentration needed to halve the response being measured) is above 68 µM. Further, the Inhibition (as a rule, the drop in the measured response relative to a control, in per cent) in experiment [2] is reported as 0%.

In turn, `O=C(O)CCCCOc1ccc(-n2cnc(-c3ccccc3)c2-c2ccccc2)cc1` displayed an Inhibition in experiment [3] of 31%. The molecule also registered a concentration for half-maximal inhibition (IC50) in experiment [1] above 76 µM. On to `O=C(O)CCCCCCCCN(C(=O)c1ccccc1)c1ccccc1`, for which the concentration for half-maximal inhibition (IC50) in experiment [1] is above 90 µM. On to `O=C(O)COc1cccc(-n2cnc(-c3ccccc3)c2-c2ccccc2)c1`, for which the Inhibition in experiment [4] was found to be 18%. For the same molecule, the IC50 in experiment [1] is above 82 µM. `O=C(O)COc1cccc(CCc2cc(-c3ccccc3)n(-c3ccccc3)n2)c1` displayed an IC50 in experiment [1] of 1.67 µM.

`O=C(O)COc1cccc(CCc2nc(-c3ccc(F)cc3)c(-c3ccc(F)cc3)o2)c1` came in with an IC50 in [1] of 4.8 µM. As for `O=C(O)COc1ccc(-n2cnc(-c3ccccc3)c2-c2ccccc2)cc1`, the Inhibition in experiment [5] is listed as 23%. The same molecule had a half-maximal inhibitory concentration (IC50) in [1] above 84 µM. In experiment [1], `O=C(O)COc1cccc(CCc2nc(-c3ccccc3)c(-c3ccccc3)s2)c1` showed an IC50 of 0.86 µM. Consider `O=C(O)CCCCOc1cccc(-n2cnc(-c3ccccc3)c2-c2ccccc2)c1`, for which the concentration for half-maximal inhibition (IC50) in experiment [1] is above 32 µM. For the same molecule, the Inhibition in experiment [6] is given as 23%.

Take `O=C(O)COc1cccc(CCc2nc(-c3ccc(C(F)(F)F)cc3)c(-c3ccc(C(F)(F)F)cc3)o2)c1`: the IC50 in experiment [1] was above 60 µM. Moreover, the Inhibition in experiment [7] is recorded as 1%. In turn, `O=C(O)CCCCCCCCn1ccc(C(c2ccccc2)c2ccccc2)n1` came in with an IC50 in experiment [1] above 80 µM.

On to `O=C(O)CCCCCCCn1cc(-c2ccccc2)c(-c2ccccc2)nc1=O`, for which the IC50 in [1] was 25.6 µM. In turn, `O=C(O)COc1cccc(CCc2nc(-c3ccc(Br)cc3)c(-c3ccc(Br)cc3)o2)c1` showed an IC50 in experiment [1] of 12.6 µM. For the molecule `Cc1cccc(-c2nc(CCc3cccc(OCC(=O)O)c3)oc2-c2cccc(C)c2)c1`, the IC50 in experiment [1] was above 75 µM. Moreover, the Inhibition in experiment [8] amounted to 30%. For `O=C(O)COc1cccc(CCc2nc3c4ccccc4c4ccccc4c3o2)c1`, the inhibition (commonly the drop in the measured response relative to a control, in per cent) at 20 µM in [9] worked out at 0%. For the same molecule, the IC50 in experiment [1] is above 20 µM. As to `O=C(O)CCCCCCCCn1cc(-c2ccccc2)c(-c2ccccc2)c1`, in experiment [1], the IC50 worked out at 10.3 µM. In other words, the double-digit micromolar range. Turning to `O=C(O)CCCOc1cccc(-n2cnc(-c3ccccc3)c2-c2ccccc2)c1`, the Inhibition in experiment [10] is listed as 57%. Besides, in experiment [1], the concentration for half-maximal inhibition (IC50) was below 80 µM.

`CSc1ccc(-c2nc(CCc3cccc(OCC(=O)O)c3)oc2-c2ccc(SC)cc2)cc1` gave a half-maximal inhibitory concentration (IC50) in [1] above 65 µM. The Inhibition in [11] came out at 32%.

Molecule `O=C(O)COc1cccc(CCc2nc(C3CCCCC3)c(C3CCCCC3)o2)c1` registered an Inhibition in experiment [12] of 25%. The same molecule gave an IC50 in experiment [1] above 78 µM.

These data come from ChEMBL document CHEMBL1126128, “Nonprostanoid prostacyclin mimetics. 3. Structural variations of the diphenyl heterocycle moiety” (J Med Chem, 1992).
